# Data: ChEMBL document CHEMBL5149991 (J Med Chem, 2021)
# Columns and labels:
# Histamine H3 receptor [1] = molecular target: T1, Histamine H3 receptor (Homo sapiens, UniProt Q9Y5N1); assay: Displacement of [3H]UR-PI294 from human histamine H3 receptor stably expressed in baculovirus infected Sf9 cell membrane co-expressing G-alphai2 and G-beta1gamma2 incubated for 60 mins by scintillation counting analysis; format: cell membranes
# Summary of the method: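 hH3R + Gαi2 + Gβ1γ2 expressed in Sf9 membranes. […] Mean ± SEM from N independent experiments in triplicate.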
# [2] = Chemical stability in pH 7.4 buffer measured at 0 to 2 weeks by HPLC analysis; format: physicochemical; details: time 0-2 weeks
# Histamine H2 receptor [3] = molecular target: T2, Histamine H2 receptor (Homo sapiens, UniProt P25021); assay: Displacement of [3H]UR-DE257 from human histamine H2 receptor stably expressed in baculovirus infected Sf9 cell membrane co-expressing RG-Salpha S incubated for 60 mins by scintillation counting analysis; format: cell membranes
# Histamine H4 receptor = Histamine H4 receptor (Homo sapiens, UniProt Q9H3N8)
# Histamine H1 receptor = Histamine H1 receptor (Homo sapiens, UniProt P35367)
# D(3) dopamine receptor [4] = molecular target: T3, D(3) dopamine receptor (Homo sapiens, UniProt P35462); assay: Agonist activity at human D3 receptor stably expressed in HEK293T cells co-expressing ElucN-betaarr2 hD3R-ElucC by beta-arrestin2 recruitment assay; format: functional, cell-based
# D(2) dopamine receptor [5] = molecular target: T4, D(2) dopamine receptor (Homo sapiens, UniProt P14416); format: functional, cell-based, HEK293T;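 also: agonist mode, β-arrestin2 recruitment to the human D2 long isoform stably expressed in HEK293T cells, read by split luciferase complementation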
# D(3) dopamine receptor [6] = molecular target: T3, D(3) dopamine receptor; assay: Displacement of [3H]N-methylspiperone from human D3 receptor stably expressed in HEK293T cells co-expressing luciferase and CEK incubated for 140 mins by radioligand competition binding based assay; format: cell-based
# D(2) dopamine receptor [7] = molecular target: T4, D(2) dopamine receptor; assay: Displacement of [3H]N-methylspiperone from human D2 long receptor stably expressed in HEK293T cells co-expressing luciferase and CEK incubated for 140 mins by radioligand competition binding based assay; format: cell-based
# Histamine H2 receptor [8] = molecular target: T2, Histamine H2 receptor; assay: Agonist activity at human histamine H2 receptor stably expressed in HEK293T cells co-expressing ARRB2 incubated for 60 mins by beta-arrestin2 recruitment assay; format: functional, cell-based
# Histamine H2 receptor [9] = molecular target: T2, Histamine H2 receptor; assay: Agonist activity at human histamine H2 receptor stably expressed in HEK293T cells co-expressing NlucN-mGs/hH2R-NlucC assessed as induction of mini-Gs protein recruitment using furimazine as substrate measured for 45 mins by luminescence assay
# Histamine H3 receptor [10] = molecular target: T1, Histamine H3 receptor
# Histamine H2 receptor [11] = molecular target: T5, Histamine H2 receptor (Cavia porcellus, UniProt P47747); assay: Agonist activity at guinea pig histamine H2 receptor stably transfected in HEK293T cells co-expressing NlucN-mGs/gpH2R-NlucC by mini-G protein recruitment assay; format: functional, cell-based
# Histamine H2 receptor [12] = molecular target: T5, Histamine H2 receptor; assay: Agonist activity at histamine H2 receptor in spontaneous beating guinea pig right atrium assessed as increase in heart beat; format: functional, tissue-based, Right cardiac atrium
# T2 sequence (P25021 whole entry): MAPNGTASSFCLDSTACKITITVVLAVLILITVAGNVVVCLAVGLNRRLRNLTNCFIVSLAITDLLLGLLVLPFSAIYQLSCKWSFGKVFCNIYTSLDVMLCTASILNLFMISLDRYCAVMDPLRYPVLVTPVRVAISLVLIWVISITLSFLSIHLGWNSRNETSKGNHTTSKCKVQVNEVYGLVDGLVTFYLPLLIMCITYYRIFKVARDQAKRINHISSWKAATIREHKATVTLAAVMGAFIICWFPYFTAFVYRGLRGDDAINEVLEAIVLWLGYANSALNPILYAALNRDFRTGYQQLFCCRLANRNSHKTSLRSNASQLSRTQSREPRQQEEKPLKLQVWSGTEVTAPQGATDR
# Sequence of Histamine H4 receptor (Q9H3N8 whole entry): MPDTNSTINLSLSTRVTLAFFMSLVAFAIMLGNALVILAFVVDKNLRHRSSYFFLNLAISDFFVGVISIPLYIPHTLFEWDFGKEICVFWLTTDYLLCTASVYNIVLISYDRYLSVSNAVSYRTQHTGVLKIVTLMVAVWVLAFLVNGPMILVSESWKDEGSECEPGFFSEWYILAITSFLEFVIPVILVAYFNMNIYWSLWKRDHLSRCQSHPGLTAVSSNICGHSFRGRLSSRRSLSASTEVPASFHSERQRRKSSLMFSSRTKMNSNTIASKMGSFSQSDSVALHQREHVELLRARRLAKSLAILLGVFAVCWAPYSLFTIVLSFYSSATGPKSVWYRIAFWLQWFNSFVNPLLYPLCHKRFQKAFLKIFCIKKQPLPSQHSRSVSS
# Sequence of Histamine H1 receptor (P35367 whole entry): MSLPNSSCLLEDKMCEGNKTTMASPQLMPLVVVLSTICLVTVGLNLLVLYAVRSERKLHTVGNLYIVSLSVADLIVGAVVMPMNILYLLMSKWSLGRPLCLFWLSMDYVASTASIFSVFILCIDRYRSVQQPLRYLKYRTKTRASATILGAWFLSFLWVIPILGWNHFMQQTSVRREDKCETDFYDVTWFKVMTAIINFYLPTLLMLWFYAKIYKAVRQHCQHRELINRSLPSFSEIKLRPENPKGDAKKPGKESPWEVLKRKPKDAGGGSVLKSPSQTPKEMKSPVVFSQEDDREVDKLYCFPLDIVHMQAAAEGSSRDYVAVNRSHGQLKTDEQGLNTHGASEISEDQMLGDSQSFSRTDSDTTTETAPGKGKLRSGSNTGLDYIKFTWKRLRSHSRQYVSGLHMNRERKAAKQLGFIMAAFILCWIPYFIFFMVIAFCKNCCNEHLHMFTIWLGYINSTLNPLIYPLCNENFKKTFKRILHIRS
# T1 sequence (Q9Y5N1 whole entry): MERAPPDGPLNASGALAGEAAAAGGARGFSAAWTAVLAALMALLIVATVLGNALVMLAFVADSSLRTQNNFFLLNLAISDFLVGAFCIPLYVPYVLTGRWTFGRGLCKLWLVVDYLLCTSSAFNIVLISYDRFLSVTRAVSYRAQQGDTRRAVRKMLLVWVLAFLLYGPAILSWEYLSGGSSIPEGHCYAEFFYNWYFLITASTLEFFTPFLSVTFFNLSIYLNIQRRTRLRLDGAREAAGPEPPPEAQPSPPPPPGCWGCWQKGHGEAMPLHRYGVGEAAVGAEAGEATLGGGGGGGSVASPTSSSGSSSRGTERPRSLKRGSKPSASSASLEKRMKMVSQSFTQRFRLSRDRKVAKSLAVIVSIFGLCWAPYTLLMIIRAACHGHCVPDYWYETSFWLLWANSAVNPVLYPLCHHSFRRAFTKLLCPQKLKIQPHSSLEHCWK
# T4 sequence (P14416 whole entry, canonical isoform): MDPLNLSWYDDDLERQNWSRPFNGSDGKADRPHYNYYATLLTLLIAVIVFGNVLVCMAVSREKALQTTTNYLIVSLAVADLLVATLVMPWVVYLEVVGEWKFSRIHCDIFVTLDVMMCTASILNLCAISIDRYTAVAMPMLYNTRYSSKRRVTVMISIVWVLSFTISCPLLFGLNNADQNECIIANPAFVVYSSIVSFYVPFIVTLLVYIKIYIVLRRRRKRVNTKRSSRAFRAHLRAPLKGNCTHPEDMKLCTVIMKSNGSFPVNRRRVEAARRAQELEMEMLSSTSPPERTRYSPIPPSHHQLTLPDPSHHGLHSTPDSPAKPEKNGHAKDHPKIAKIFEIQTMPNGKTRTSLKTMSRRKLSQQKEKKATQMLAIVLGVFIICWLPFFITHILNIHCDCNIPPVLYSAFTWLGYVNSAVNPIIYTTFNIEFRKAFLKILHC
# T3 sequence (P35462 whole entry, canonical isoform): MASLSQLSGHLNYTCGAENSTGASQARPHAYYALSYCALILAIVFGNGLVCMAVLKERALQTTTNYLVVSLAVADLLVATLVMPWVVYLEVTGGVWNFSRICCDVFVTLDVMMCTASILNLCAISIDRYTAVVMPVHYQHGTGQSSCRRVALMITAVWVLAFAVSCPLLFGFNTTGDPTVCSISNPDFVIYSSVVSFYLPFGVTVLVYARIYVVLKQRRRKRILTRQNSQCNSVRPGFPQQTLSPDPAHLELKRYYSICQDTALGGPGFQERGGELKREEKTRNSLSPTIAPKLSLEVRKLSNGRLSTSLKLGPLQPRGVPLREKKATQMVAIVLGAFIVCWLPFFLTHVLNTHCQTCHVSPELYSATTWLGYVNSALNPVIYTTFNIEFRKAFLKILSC
# T5 sequence (P47747 whole entry): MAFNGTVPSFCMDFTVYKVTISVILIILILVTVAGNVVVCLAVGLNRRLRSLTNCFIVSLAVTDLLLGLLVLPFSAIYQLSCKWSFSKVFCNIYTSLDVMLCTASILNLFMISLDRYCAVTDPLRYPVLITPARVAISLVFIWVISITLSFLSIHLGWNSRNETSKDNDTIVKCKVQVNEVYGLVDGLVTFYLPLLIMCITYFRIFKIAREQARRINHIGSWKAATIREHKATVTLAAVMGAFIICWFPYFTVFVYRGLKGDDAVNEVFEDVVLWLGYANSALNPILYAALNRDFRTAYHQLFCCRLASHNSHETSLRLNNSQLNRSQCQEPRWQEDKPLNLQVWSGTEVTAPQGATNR
Compound,Ki (Histamine H3 receptor [1]),Stability [2],Ki (Histamine H2 receptor [3]),Kd (Histamine H4 receptor),Ki (Histamine H4 receptor),Kd (Histamine H1 receptor),Ki (Histamine H1 receptor),EC50 (D(3) dopamine receptor [4]),EC50 (D(2) dopamine receptor [5]),Ki (D(3) dopamine receptor [6]),Ki (D(2) dopamine receptor [7]),EC50 (Histamine H2 receptor [8]),EC50 (Histamine H2 receptor [9]),Kd (Histamine H3 receptor [10]),Ki (Histamine H3 receptor [10]),EC50 (Histamine H2 receptor [11]),EC50 (Histamine H2 receptor [12])
Cc1nc(N)oc1CCCN/C(N)=N/C(=O)NCC(C)C1CCCCC1.O=C(O)C(F)(F)F.O=C(O)C(F)(F)F (centres undefined),8320 nM,Stable,245 nM,16 nM,7590 nM,4.5 nM,6030 nM,,,,,,,,,,
N/C(=N\C(=O)NCc1ccccc1)NCCCc1cnc(N)s1,> 10000 nM,,26.9 nM,16 nM,> 10000 nM,4.5 nM,5620 nM,67.6 nM,3390 nM,74.1 nM,4570 nM,49 nM,4.9 nM,,,,
CC(CCCc1ccccc1)CNC(=O)/N=C(\N)NCC1CCc2nc(N)sc2C1 (centres undefined),1740 nM,,110 nM,16 nM,4070 nM,4.5 nM,3890 nM,,,,,,,3 nM,1740 nM,,
CCCCCCNC(=O)/N=C(\N)NCCCc1nnc(N)o1.O=C(O)C(F)(F)F.O=C(O)C(F)(F)F,> 10000 nM,Stable,389 nM,16 nM,> 10000 nM,4.5 nM,8910 nM,,,,,,,,,,
CCCCCNC(=O)/N=C(\N)Nc1ccc(-c2sc(N)nc2C)cc1.O=C(O)C(F)(F)F.O=C(O)C(F)(F)F,11500 nM,Stable,457 nM,16 nM,7760 nM,4.5 nM,3720 nM,,,,,,,3 nM,11500 nM,,
CCCCCNC(=O)/N=C(\N)NCC1CCc2nc(N)sc2C1.O=C(O)C(F)(F)F.O=C(O)C(F)(F)F (centres undefined),6610 nM,Stable,155 nM,16 nM,5890 nM,4.5 nM,5250 nM,,,,,,,3 nM,6610 nM,,
CCCCCNC(=O)/N=C(\N)Nc1cccc(-c2sc(N)nc2C)c1.O=C(O)C(F)(F)F.O=C(O)C(F)(F)F,9550 nM,Stable,191 nM,16 nM,7410 nM,4.5 nM,6610 nM,,,,,,,,,,
Cc1ccc(CC(C)CNC(=O)/N=C(\N)Nc2ccc(-c3sc(N)nc3C)cc2)cc1 (centres undefined),8320 nM,,331 nM,16 nM,6310 nM,4.5 nM,1820 nM,,,,,,,3 nM,8320 nM,,
Cc1ccc(CC(C)CNC(=O)/N=C(\N)NCCCc2cnc(N)s2)cc1 (centres undefined),4790 nM,,64.6 nM,16 nM,4470 nM,4.5 nM,2510 nM,1050 nM,4470 nM,229 nM,490 nM,234 nM,77.6 nM,,,,
Cc1ccc(CC(C)CNC(=O)/N=C(\N)NCCCc2nnc(N)s2)cc1.O=C(O)C(F)(F)F.O=C(O)C(F)(F)F (centres undefined),2340 nM,Stable,,16 nM,6920 nM,4.5 nM,1350 nM,> 10000 nM,,2040 nM,1070 nM,,,,,14.8 nM,95.5 nM
Cc1nc(N)sc1-c1ccc(N/C(N)=N/C(=O)NCc2ccccc2)cc1,8510 nM,,214 nM,16 nM,12000 nM,4.5 nM,1290 nM,,,,,,,3 nM,8510 nM,,
CCCCCNC(=O)/N=C(/N)NCCCc1nnc(C)s1.O=C(O)C(F)(F)F,> 10000 nM,Stable,2190 nM,16 nM,> 10000 nM,4.5 nM,> 10000 nM,,,,,,,,,,
N/C(=N\C(=O)NCc1ccccc1)NCC1CCc2nc(N)sc2C1 (centres undefined),,,302 nM,16 nM,5890 nM,4.5 nM,3890 nM,,,,,,,3 nM,11200 nM,,
Cc1ccc(CC(C)CNC(=O)/N=C(\N)NCC2CCc3nc(N)sc3C2)cc1 (centres undefined),,,107 nM,16 nM,3390 nM,4.5 nM,182 nM,,,,,,,3 nM,1950 nM,,
Cc1nc(N)sc1-c1ccc(N/C(N)=N/C(=O)NCC(C)CCCc2ccccc2)cc1 (centres undefined),7940 nM,,316 nM,16 nM,6030 nM,4.5 nM,7590 nM,,,,,,,3 nM,7940 nM,,
Cc1nnc(CCCN/C(N)=N/C(=O)NCC(C)C2CCCCC2)s1 (centres undefined),,,1050 nM,16 nM,> 10000 nM,4.5 nM,7080 nM,,,,,,,3 nM,11500 nM,,
CCCCCNC(=O)/N=C(\N)NCCCc1cnc(N)s1.O=C(O)C(F)(F)F.O=C(O)C(F)(F)F,> 10000 nM,Stable,22.9 nM,16 nM,> 10000 nM,4.5 nM,9550 nM,,,,,56.2 nM,6.03 nM,,,,
CC(CCCc1ccccc1)CNC(=O)/N=C(\N)NCCCc1nnc(N)s1 (centres undefined),3980 nM,,,16 nM,4900 nM,4.5 nM,5130 nM,468 nM,,324 nM,447 nM,,,,,,
Cc1nc(N)sc1-c1ccc(N/C(N)=N/C(=O)NC2CCCCC2)cc1,12300 nM,,550 nM,16 nM,6920 nM,4.5 nM,5500 nM,,,,,,,3 nM,12300 nM,,
CCCN[C@H]1CCc2nc(N)sc2C1 [PRAMIPEXOLE],,,13800 nM,16 nM,,4.5 nM,,,,,,,166 nM,,,,
NCCCCCCCCNC(=O)/N=C(\N)NCCCc1nnc(N)s1,> 10000 nM,,33.1 nM,16 nM,> 10000 nM,4.5 nM,525 nM,,,,,,,,,,
